Data reported in ChEMBL document CHEMBL5346889, “Discovery of 4-oxo-N-phenyl-1,4-dihydroquinoline-3-carboxamide derivatives as novel anti-inflammatory agents for the treatment of acute lung injury and sepsis” (Eur J Med Chem, 2023).
Activity calls are given as the source filed them. The rule behind the calls is not given here.

Legend:
J774.A1 [1] = assay: Antiinflammatory activity in LPS-induced mouse J774.A1 cells assessed as inhibition of LPS-induced IL-1 beta transcription preincubated for 0.5 hrs followed by LPS stimulation for 6 hrs by RT-qPCR method; type: functional, cell-based; conditions: dose 5-10 µM, time 6.5 hrs
Method in brief: (§1)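 J774A.1 or THP-1 cells pretreated 0.5 h at 10 or 5 μM, then LPS 0.5 μg/mL for 6 h. TRIzol RNA; IL-6, TNF-α and IL-1β transcripts by RT-qPCR, normalized to β-actin and control; 3 independent experiments, mean ± SEM.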

J774.A1 [2] = assay: Antiinflammatory activity in LPS-induced mouse J774.A1 cells assessed as inhibition of LPS-induced TNF-alpha release at 10 uM preincubated for 30 mins followed by LPS stimulation for 24 hrs by ELISA method; type: functional; conditions: time 24.5 hrs
Method in brief: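 J774A.1 macrophages pretreated 30 min at 10 μM, then challenged with LPS 0.5 μg/mL for 24 h at 37 °C, 5% CO2. Medium IL-6 and TNF-α measured by ELISA, normalized to total lysate protein.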

J774.A1 [3] = assay: Antiinflammatory activity in LPS-induced mouse J774.A1 cells assessed as inhibition of LPS-induced TNF-alpha release preincubated for 30 mins followed by LPS stimulation for 24 hrs by ELISA method; type: functional, cell-based
Method in brief: (§2)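 Dose-response in J774A.1 cells: 30 min pretreatment at 10, 5, 2.5 or 1.25 μM, then LPS 0.5 μg/mL for 24 h. IL-6 and TNF-α by ELISA, normalized to lysate protein; IC50 from the dose-response; 3 independent experiments, mean ± SEM.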

J774.A1 [4] = assay: Antiinflammatory activity in LPS-induced mouse J774.A1 cells assessed as inhibition of LPS-induced IL-6 release preincubated for 30 mins followed by LPS stimulation for 24 hrs by ELISA method; type: functional, cell-based; method in brief: as §2
THP-1 [5] = assay: Antiinflammatory activity in LPS-induced human THP-1 cells assessed as inhibition of LPS-induced TNF-alpha release preincubated for 30 mins followed by LPS stimulation for 24 hrs by ELISA method; type: functional, cell-based
Method in brief: (§3)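 THP-1 or LX-2 cells in DMEM with 10% FBS, 37 °C, 5% CO2. Pretreated 30 min at 10, 5, 2.5 or 1.25 μM, then LPS 0.5 μg/mL for 24 h. IL-6 and TNF-α in medium measured by ELISA, normalized to lysate total protein; mean ± SEM of 3 independent experiments.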

LX-2 = assay: Antiinflammatory activity in LPS-induced human LX2 cells assessed as inhibition of LPS-induced IL-6 release preincubated for 30 mins followed by LPS stimulation for 24 hrs by ELISA method; type: functional, cell-based; method in brief: as §3
THP-1 [6] = assay: Antiinflammatory activity in LPS-induced human THP-1 cells assessed as inhibition of LPS-induced TNF-alpha transcription preincubated for 0.5 hrs followed by LPS stimulation for 6 hrs by RT-qPCR method; type: functional, cell-based; conditions: dose 5-10 µM, time 6.5 hrs; method in brief: as §1
[7] = Stability of the compound in pH 7.4 phosphate buffer measured upto 30 mins by UV-Vis analysis; type: physicochemical; conditions: pH 7.4, 0.5 h
Method in brief: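 Dissolved in phosphate buffer pH 7.4; UV-visible absorption (OD) recorded over 30 min.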

J774.A1 [8] = assay: Inhibition of NF-kappaB pathway in LPS-induced mouse J774.A1 cells assessed as reduction in p65 nuclear translocation preincubated with compound for 2 hrs followed by LPS-stimulation and measured after 30 mins by Western blot analysis; type: cell-based; conditions: time 2.5 hrs
Mus musculus [9] = assay: Protection against LPS-induced C57/BL6 mouse acute lung injury model assessed as reduction in protein concentration in BALF at 20 mg/kg via oral gavage preincubated for 30 mins followed by LPS stimulation for 6 hrs; type: functional, organism-based; conditions: time 6.5 hrs
Method in brief: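 Mice dosed 20 mg/kg by gavage (dexamethasone 20 mg/kg comparator), intratracheal LPS 5 mg/kg 30 min later, killed at 6 h. Right upper lobe fixed in paraformaldehyde, H&E; lung wet/dry ratio; BALF protein, total cells and neutrophils counted; n = 5 mice per group, mean ± SEM.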

Mus musculus [10] = assay: Antiinflammatory activity in LPS-induced C57/BL6 mouse acute lung injury model assessed as decrease in IL-6 expression level at 20 mg/kg via oral gavage preincubated for 30 mins followed by LPS stimulation for 6 hrs by RT-qPCR method; type: functional, organism-based; conditions: time 6.5 hrs
Method in brief: (§4)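 Male C57BL/6 mice, six weeks old, n = 8 per group. Dosed 20 mg/kg orally 30 min before intratracheal LPS 5 mg/kg; dexamethasone 20 mg/kg as comparator. Lung tissue collected 6 h after LPS. RNA extracted with TRIzol; IL-6 and TNF-α transcripts by RT-qPCR, normalized to β-actin; n = 5 mice per group, mean ± SEM.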

Mus musculus [11] = assay: Antiinflammatory activity in LPS-induced C57/BL6 mouse acute lung injury model assessed as decrease in TNF-alpha expression level at 20 mg/kg via oral gavage preincubated for 30 mins followed by LPS stimulation for 6 hrs by RT-qPCR method; type: functional, organism-based; conditions: time 6.5 hrs; method in brief: as §4
Mus musculus [12] = assay: Antiinflammatory activity in LPS-induced C57/BL6 mouse acute lung injury model assessed as reduction in macrophage infiltration at 20 mg/kg via oral gavage preincubated for 30 mins followed by LPS stimulation for 6 hrs by immunohistochemical staining based analysis; type: functional, organism-based; conditions: time 6.5 hrs
Method in brief: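 Same ALI model: 20 mg/kg oral, intratracheal LPS 5 mg/kg 30 min later, lungs at 6 h. Paraffin sections given citrate (pH 6.5) antigen retrieval, 3% H2O2 and 5% BSA block, anti-F4/80 12 h at 4 °C, HRP secondary, DAB and hematoxylin; F4/80 positivity quantified; n = 5 per group.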

Mus musculus [13] = assay: Protection against LPS-induced sepsis in C57/BL6 mouse model assessed as reduction in weight loss at 20 mg/kg, po preincubated with compound followed by LPS stimulation for 1 hr and measured every 24 hrs by 6 days; type: functional, organism-based; conditions: time 6.0 day
Method in brief: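 Sepsis model in C57BL/6 mice, n = 12 per group: oral 20 mg/kg, then intraperitoneal LPS 20 mg/kg 1 h later; saline control. Survival checked every 12 h and body weight every 24 h for 6 days.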

[14] = AUC (0 to t) in rat at 10 mg/kg, po; type: ADME, organism-based; parameters: dose 10 mg/kg, route po; conditions: in vivo
Method in brief: (§5)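 Rats dosed intravenously at 1 mg/kg or orally at 10 mg/kg; plasma pharmacokinetic parameters AUC(0-t), Tmax, T1/2, Cmax and oral bioavailability F derived from the two routes.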

[15] = Half life in rat at 1 mg/kg, iv; type: ADME, organism-based; conditions: in vivo; method in brief: as §5
[16] = Oral bioavailability in rat at 10 mg/kg; type: ADME, organism-based; conditions: in vivo; method in brief: as §5
Mus musculus [17] = assay: Protection against LPS-induced sepsis in C57/BL6 mouse model assessed as reduction of lymph node hyperplasia at 20 mg/kg, po preincubated with compound followed by LPS stimulation for 1 hr by H and E staining based analysis; type: functional, organism-based
Method in brief: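 Mice given 20 mg/kg orally, then intraperitoneal LPS 20 mg/kg 1 h later; n = 12 per group. Kidney, liver, heart and spleen weighed; spleen sections H&E-stained for histology.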

Mus musculus [18] = assay: Antiinflammatory activity in LPS-induced C57/BL6 mouse acute lung injury model assessed as decrease in IL-6 level in BALF at 20 mg/kg via oral gavage preincubated for 30 mins followed by LPS stimulation for 6 hrs by ELISA; conditions: time 6.5 hrs

IC50 (J774.A1 [3]): 2.4 µM
IC50 (J774.A1 [4]): 1.33 µM
IC50 (THP-1 [5]): 1.67 µM
IC50 (LX-2): 2.62 µM
Stability [7]: Stable
AUC(0-t) [14]: 22900 ng·h/mL
half-life [15]: 8.9 h
bioavailability [16]: 36.3%
Structure (SMILES): COc1cc2nccc(Oc3ccc(NC(=O)c4cn(-c5ccccc5)c5ccccc5c4=O)cc3)c2cc1OC
inhibition (J774.A1 [1]): Dose-Dependent Effect
inhibition at 10 µM (J774.A1 [2]): 82.6%
inhibition (J774.A1 [3]; dose 1.25-10 µM, time 24.5 hrs): Dose-Dependent Effect
inhibition (J774.A1 [4]; dose 1.25-10 µM, time 24.5 hrs): Dose-Dependent Effect
inhibition (THP-1 [6]): Dose-Dependent Effect
inhibition (J774.A1 [8]): Active
Activity (Mus musculus [9]): Active
Activity (Mus musculus [10]): Active
Activity (Mus musculus [11]): Active
Activity (Mus musculus [12]): Active
Activity (Mus musculus [13]): Active
Activity (Mus musculus [17]): Active
Activity (Mus musculus [18]): Active
